# Measured values taken from ChEMBL document CHEMBL5058577, “EUbOPEN Chemogenomics Library 2 (Multiplex)” (2022).
# Tested on: U2OS
# Assay: Multiplex assay against U2OS
# Assay type: toxicity, cell-based
# Conditions: human
# In short: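 Live cells were stained at seeding with Hoechst33342, BioTracker Green Microtubule Cytoskeleton Dye, MitoTracker Red and Annexin V Alexa Fluor 680, then imaged on a CQ1 microscope at 37°C and 5% CO2 after compound addition. CellPathfinder machine-learning gating split cells into Hoechst high-intensity objects or normal cells. Normal cells were split into healthy, pyknosed or fragmented nuclei, and pyknosed cells into mitotic or apoptotic. Tubulin, mitochondrial-mass and membrane-permeability phenotypes are per cents of healthy-nucleus cells.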
# [1] = 12 h, 1 µM, compound concentration 1 uM, replicate 1
# [2] = 12 h, 1 µM, compound concentration 1 uM, replicate 2
# [3] = 12 h, 10 µM, compound concentration 10 uM, replicate 1
# [4] = 12 h, 10 µM, compound concentration 10 uM, replicate 2
# [5] = 24 h, 1 µM, compound concentration 1 uM, replicate 1
# [6] = 24 h, 1 µM, compound concentration 1 uM, replicate 2
# [7] = 24 h, 10 µM, compound concentration 10 uM, replicate 1
# [8] = 24 h, 10 µM, compound concentration 10 uM, replicate 2
# [9] = 48 h, 1 µM, compound concentration 1 uM, replicate 1
# [10] = 48 h, 1 µM, compound concentration 1 uM, replicate 2
# [11] = 48 h, 10 µM, compound concentration 10 uM, replicate 1
# [12] = 48 h, 10 µM, compound concentration 10 uM, replicate 2
compound,measurement,setting,value
Br.CS(=O)(=O)Nc1c(O)ccc2c1CCCC2C1=NCCN1 (centres undefined),Population Apoptotic (%),[1],63%
same,Population Fragmented Nuclei (%),[1],20%
same,Population Healthy Nuclei (%),[1],75%
same,Population Hoechst High Intensity Objects (%),[1],2%
same,Population Membrane Permeable-Phenotype (%),[1],3%
same,Population Mitochondria Different-Phenotype (%),[1],2%
same,Population Mitotic Cells (%),[1],36%
same,Population Normal (%),[1],97%
same,Population Pyknosed Nuclei (%),[1],3%
same,Population Tubulin-Different-Phenotype (%),[1],2%
same,Total Cell Count,[1],288
same,Population Apoptotic (%),[2],80%
same,Population Fragmented Nuclei (%),[2],13%
same,Population Healthy Nuclei (%),[2],82%
same,Population Hoechst High Intensity Objects (%),[2],0%
same,Population Membrane Permeable-Phenotype (%),[2],5%
same,Population Mitochondria Different-Phenotype (%),[2],1%
same,Population Mitotic Cells (%),[2],20%
same,Population Normal (%),[2],100%
same,Population Tubulin-Different-Phenotype (%),[2],1%
same,Total Cell Count,[2],151
same,Population Apoptotic (%),[3],69%
same,Population Fragmented Nuclei (%),[3],36%
same,Population Healthy Nuclei (%),[3],57%
same,Population Hoechst High Intensity Objects (%),[3],1%
same,Population Membrane Permeable-Phenotype (%),[3],8%
same,Population Mitochondria Different-Phenotype (%),[3],0%
same,Population Mitotic Cells (%),[3],30%
same,Population Normal (%),[3],98%
same,Population Pyknosed Nuclei (%),[3],6%
same,Population Tubulin-Different-Phenotype (%),[3],1%
same,Total Cell Count,[3],215
same,Population Apoptotic (%),[4],100%
same,Population Fragmented Nuclei (%),[4],22%
same,Population Healthy Nuclei (%),[4],75%
same,Population Hoechst High Intensity Objects (%),[4],0%
same,Population Membrane Permeable-Phenotype (%),[4],6%
same,Population Mitochondria Different-Phenotype (%),[4],6%
same,Population Mitotic Cells (%),[4],0%
same,Population Normal (%),[4],100%
same,Population Pyknosed Nuclei (%),[4],2%
same,Total Cell Count,[4],84
same,Population Apoptotic (%),[5],76%
same,Population Fragmented Nuclei (%),[5],18%
same,Population Healthy Nuclei (%),[5],73%
same,Population Hoechst High Intensity Objects (%),[5],2%
same,Population Membrane Permeable-Phenotype (%),[5],3%
same,Population Mitochondria Different-Phenotype (%),[5],2%
same,Population Mitotic Cells (%),[5],23%
same,Population Normal (%),[5],97%
same,Population Pyknosed Nuclei (%),[5],7%
same,Population Tubulin-Different-Phenotype (%),[5],2%
same,Total Cell Count,[5],341
same,Population Apoptotic (%),[6],92%
same,Population Fragmented Nuclei (%),[6],14%
same,Population Healthy Nuclei (%),[6],78%
same,Population Hoechst High Intensity Objects (%),[6],1%
same,Population Membrane Permeable-Phenotype (%),[6],7%
same,Population Mitotic Cells (%),[6],7%
same,Population Normal (%),[6],98%
same,Population Tubulin-Different-Phenotype (%),[6],4%
same,Total Cell Count,[6],185
same,Population Apoptotic (%),[7],86%
same,Population Fragmented Nuclei (%),[7],31%
same,Population Healthy Nuclei (%),[7],62%
same,Population Hoechst High Intensity Objects (%),[7],2%
same,Population Membrane Permeable-Phenotype (%),[7],5%
same,Population Mitochondria Different-Phenotype (%),[7],1%
same,Population Mitotic Cells (%),[7],13%
same,Population Normal (%),[7],97%
same,Population Pyknosed Nuclei (%),[7],6%
same,Population Tubulin-Different-Phenotype (%),[7],2%
same,Total Cell Count,[7],240
same,Population Apoptotic (%),[8],100%
same,Population Fragmented Nuclei (%),[8],16%
same,Population Healthy Nuclei (%),[8],80%
same,Population Hoechst High Intensity Objects (%),[8],0%
same,Population Membrane Permeable-Phenotype (%),[8],3%
same,Population Mitochondria Different-Phenotype (%),[8],4%
same,Population Mitotic Cells (%),[8],0%
same,Population Normal (%),[8],100%
same,Population Pyknosed Nuclei (%),[8],2%
same,Population Tubulin-Different-Phenotype (%),[8],3%
same,Total Cell Count,[8],103
same,Population Apoptotic (%),[9],74%
same,Population Fragmented Nuclei (%),[9],14%
same,Population Healthy Nuclei (%),[9],78%
same,Population Hoechst High Intensity Objects (%),[9],1%
same,Population Membrane Permeable-Phenotype (%),[9],2%
same,Population Mitochondria Different-Phenotype (%),[9],2%
same,Population Mitotic Cells (%),[9],25%
same,Population Normal (%),[9],98%
same,Population Pyknosed Nuclei (%),[9],6%
same,Population Tubulin-Different-Phenotype (%),[9],2%
same,Total Cell Count,[9],484
same,Population Apoptotic (%),[10],81%
same,Population Fragmented Nuclei (%),[10],13%
same,Population Healthy Nuclei (%),[10],76%
same,Population Membrane Permeable-Phenotype (%),[10],5%
same,Population Mitotic Cells (%),[10],18%
same,Population Pyknosed Nuclei (%),[10],10%
same,Population Tubulin-Different-Phenotype (%),[10],1%
same,Total Cell Count,[10],253
same,Population Apoptotic (%),[11],90%
same,Population Fragmented Nuclei (%),[11],23%
same,Population Healthy Nuclei (%),[11],70%
same,Population Hoechst High Intensity Objects (%),[11],1%
same,Population Membrane Permeable-Phenotype (%),[11],5%
same,Population Mitochondria Different-Phenotype (%),[11],1%
same,Population Mitotic Cells (%),[11],10%
same,Population Normal (%),[11],98%
same,Population Pyknosed Nuclei (%),[11],6%
same,Population Tubulin-Different-Phenotype (%),[11],2%
same,Total Cell Count,[11],333
same,Population Apoptotic (%),[12],100%
same,Population Fragmented Nuclei (%),[12],17%
same,Population Healthy Nuclei (%),[12],74%
same,Population Hoechst High Intensity Objects (%),[12],0%
same,Population Membrane Permeable-Phenotype (%),[12],3%
same,Population Mitochondria Different-Phenotype (%),[12],6%
same,Population Mitotic Cells (%),[12],0%
same,Population Normal (%),[12],100%
same,Population Pyknosed Nuclei (%),[12],7%
same,Total Cell Count,[12],152
